Most compounds without a hit are left out; they make up all but 2.9% or so of the library.
UBC13 polyUb = inhibitors of human UBC13 polyubiquitin chain formation | 330,000 tested, 0.47% active | TR-FRET | inhibition, % at 20 µM | P61088 | AID 485273; in the data active means inhibition above about 45%, passing the limit was not always enough
Apaf-1 inh = human Apaf-1 inhibition; inhibition, % at 20 µM; reconstituted apoptosome caspase-3 activity, DEVD-Rh110 fluorescence; 330,000 tested, 0.71% active; O14727; active means inhibition of at least 40% at 20 µM;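 further: plate controls were DMSO wells for no effect and DEVD-CHO caspase inhibitor wells for full effect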
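System – cell-free apoptosome with Apaf-1, procaspase-3 and caspase-9 · Buffer or medium – pH 7.5 Hepes buffer with CHAPS, BSA, DTT · Also added – cytochrome c with DEVD-Rh110 · Times – 30 min compound preincubation, 50 min activation, room temperature · Technique – Rh110 fluorescence intensity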
M18AAP inhibitor = blocks P. falciparum M18 aspartyl aminopeptidase; recombinant PfM18AAP, H-Glu-NHMec fluorogenic cleavage; 290,000 tested, 1.2% active; inhibition, % at 7.35 µM;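 active means inhibition above the campaign mean inhibition over all tested compounds plus 3 SD, cut at about 28% in these data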;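 further: 0% = plate median of test compound wells and 100% = 2 mM ZnCl2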
PfG6PD inh = PfG6PD (Plasmodium falciparum) enzyme inhibition; PfGluPho enzyme, NADPH resazurin-diaphorase fluorescence; inhibition, % at 20 µM; 350,000 tested, 0.78% active;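 active means inhibition reaching at least a set limit at 20 µM in the primary screen, cut at about 59% in these data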;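 further: 0% = DMSO wells with substrate and 100% = DMSO wells lacking glucose-6-phosphate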
ZTA DNA inh = ZTA (EBV) inhibition in EBNA-1 counter-screen; AID 2234; inhibition, % at 11 µM; P03206; 320,000 tested, 0.15% active; ZTA-DNA binding, fluorescence polarization; in the data active means inhibition above about 33%
EBNA-1 inhibitor = blocks EBNA-1 binding to DNA; EBNA-1 DNA binding, fluorescence polarization; inhibition, % at 14.8 µM; 300,000 tested, 0.34% active; AID 1950; in the data active means inhibition above about 28%
PfGluPho conf = PfG6PD inhibition, single-dose confirmed. 2,400 tested, 34% active. inhibition, % at 20 µM. recombinant PfGluPho, NADPH-diaphorase-resazurin fluorescence. shares compounds with PfG6PD inh. AID 504753;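 active means inhibition of at least 50% at 20 µM in any single replicate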;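 further: 0% = DMSO with substrate and 100% = DMSO lacking glucose-6-phosphate substrate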
Diaph ctr 10uM = diaphorase inhibition or oxidation at 10 uM NADPH; shares compounds with PfG6PD inh; diaphorase-coupled resazurin reduction, fluorescence, NADPH 10 uM; inhibition, % at 20 µM; 820 tested, 39% active;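 active means average inhibition reaching 50% or more with the compound at 20 µM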;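 further: resorufin red fluorescence formed as diaphorase reduces resazurin using NADPH; 0% = DMSO with enzyme and 100% = DMSO without enzyme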
Diaph ctr 30uM = inhibits diaphorase or oxidizes, flagging false PfG6PD hits; inhibition, % at 20 µM; shares compounds with PfG6PD inh; Diaphorase/resazurin coupled assay, resorufin fluorescence, 30 uM NADPH; AID 504863; 820 tested, 29% active;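 active means inhibition averaging 50% or more, tested at 20 µM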;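 further: 0% = DMSO with enzyme and 100% = DMSO wells lacking diaphorase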
* = called active by the depositor; nt = no result shown.

SMILES | UBC13 polyUb | Apaf-1 inh | M18AAP inhibitor | PfG6PD inh | ZTA DNA inh | EBNA-1 inhibitor | PfGluPho conf | others
COc1cc(OC)cc(-c2n[nH]c(=S)n2-c2ccc3c(c2)OCCO3)c1 | 2 | -6 | 1 | 40 | 5 | 1 | nt
COc1ccc(/C=C2\C(=O)NC(=O)c3ccccc32)cc1OC | nt | nt | nt | 69* | nt | nt | 42
O=C(C1CCN(S(=O)(=O)c2cccs2)CC1)N1CCCC(C(F)(F)F)C1 (stereo unspecified) | 0 | -11 | -1 | -9 | 4 | 1 | nt
COC(=O)c1ccc(NC(=O)c2cccc(NC(=O)c3ccccc3)c2)cc1 | -3 | -18 | -1 | -4 | 0 | -8 | nt
Nc1nc(=S)c2ncn(C3CCCCC3)c2[nH]1 | nt | nt | nt | 49 | nt | nt | nt
O=C1CCCC2=C1C(c1ccc(Cl)cc1)C1C(=O)c3ccccc3C1=N2 (stereo unspecified) | -50 | 1 | 1 | 72* | 4 | -1 | 36
Cc1nn(C)c(C(=O)N/N=C/c2cccc3ccccc23)c1Cl | -10 | 5 | 2 | 76* | 5 | 3 | 39
CC(=O)OCC1OC(n2c(S)c(C#N)c(-c3ccccc3)c(C#N)c2=O)C(OC(C)=O)C(OC(C)=O)C1OC(C)=O (stereo unspecified) | nt | nt | nt | 66* | nt | nt | 22
Cc1cc(NS(=O)(=O)c2ccc(NC(=O)c3ccc(Br)o3)cc2)nc(C)n1 | -2 | 11 | 8 | -16 | -23 | -1 | nt
Clc1ccccc1-c1nc2ccccc2[nH]1 | 4 | -9 | 5 | 12 | -8 | -6 | nt
CCOC(=O)c1cnc(-c2cccc(OC)c2)[nH]c1=O | -4 | 3 | 8 | 96* | 6 | 9 | 78* | Diaph ctr 10uM=75*;Diaph ctr 30uM=56*
O=C1/C(=N\S(=O)(=O)c2cccs2)C([n+]2ccccc2)=C([O-])c2ccccc21 | -89 | 27 | 11 | 65* | -18 | 4 | 29
COc1ccc(CN(C)S(=O)(=O)c2nnc(NC(=O)c3cccc(OC)c3)s2)cc1 | 15 | 8 | 3 | 96* | -6 | -5 | 62* | Diaph ctr 10uM=56*;Diaph ctr 30uM=60*
Cc1nn(-c2ccccc2)c(Cl)c1C(=O)NCCN(C)C | 3 | -10 | -9 | 1 | 7 | -6 | nt
CC1CCN(C(=O)Nc2ccc3nsnc3c2)CC1 | 6 | 2 | 6 | 10 | 11 | 1 | nt
Cc1ccc(-c2c(C(=O)N/N=C/c3cccs3)nnn2-c2nonc2N)cc1 | -11 | 1 | 0 | 81* | -13 | -15 | 69* | Diaph ctr 10uM=61*;Diaph ctr 30uM=48
Nc1nncn1C(=O)c1c(Cl)cccc1Cl | 6 | -18 | -1 | 3 | 8 | 5 | nt
O=C(N/N=C/c1cccc([N+](=O)[O-])c1)c1ccccc1-n1cccc1 | 2 | 6 | -5 | 63* | -16 | 6 | 44
O=C1Nc2cc(C(=O)NCCCN3CCCC3)ccc2S/C1=C\c1ccccc1 | 19 | 24 | -2 | 105* | -8 | 4 | 98* | Diaph ctr 10uM=-5;Diaph ctr 30uM=-16
Cc1nc2ccc(Cl)cc2nc(C)/c1=N\O | -4 | 6 | 0 | 60* | -14 | 3 | 11
Cc1ccc(NC(=O)c2cc(N3C(=O)C=CC3=O)ccc2N2CCOCC2)cc1 | nt | nt | 1 | 80* | nt | nt | 96* | Diaph ctr 10uM=5;Diaph ctr 30uM=-16
Cc1cccc(CNC(=O)c2ccc3c(c2)N(C)CCS3)c1 | 8 | 9 | 2 | 71* | 11 | -2 | -20
COc1ccc(NC(=O)c2cc(F)cc(F)c2)cc1Cl | -7 | -3 | 7 | 0 | -2 | 7 | nt
COc1ccccc1N(Cc1cc(=O)[nH]c2ccccc12)C(=O)C(C)C | -2 | 12 | 1 | 3 | -6 | -14 | nt
CCn1c2ccccc2c2cc(/C=N/n3cn[nH]c3=S)ccc21 | 11 | 19 | 16 | 63* | 5 | 13 | 52* | Diaph ctr 10uM=0;Diaph ctr 30uM=5

Screening data as filed in PubChem BioAssay.
